Screening results as filed in PubChem.
Compounds with a hit are over-represented: about 2.4% of the library has one in this group of screens.
Jurkat NFkB inh – inhibitors of the PMA/ionomycin-induced NF-kB reporter in Jurkat cells | inhibition, % at 4 µM | 330,000 tested, 0.53% active | AID 435003 | PMA/ionomycin-induced NF-kB luciferase reporter, luminescence; in the data active = inhibition above about 50%
NR2E3 ag-1 – activates human NR2E3 receptor; Q9Y5X4; CHO-S Gal4-NCOR/VP16-NR2E3 two-hybrid, luciferase; inhibition of corepressor binding, % at 3.98 µM; 360,000 tested, 0.35% active;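 active = inhibition above the mean of all tested compounds plus 3 SD, cut at about 70% in these data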;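 also: 0% = DMSO with NR2E3 transfected cells and 100% = cells lacking NR2E3 construct; higher means lower luciferase signal from less NR2E3 corepressor binding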
Target sequence (Q9Y5X4 whole entry, looked up, the tested form may be a part): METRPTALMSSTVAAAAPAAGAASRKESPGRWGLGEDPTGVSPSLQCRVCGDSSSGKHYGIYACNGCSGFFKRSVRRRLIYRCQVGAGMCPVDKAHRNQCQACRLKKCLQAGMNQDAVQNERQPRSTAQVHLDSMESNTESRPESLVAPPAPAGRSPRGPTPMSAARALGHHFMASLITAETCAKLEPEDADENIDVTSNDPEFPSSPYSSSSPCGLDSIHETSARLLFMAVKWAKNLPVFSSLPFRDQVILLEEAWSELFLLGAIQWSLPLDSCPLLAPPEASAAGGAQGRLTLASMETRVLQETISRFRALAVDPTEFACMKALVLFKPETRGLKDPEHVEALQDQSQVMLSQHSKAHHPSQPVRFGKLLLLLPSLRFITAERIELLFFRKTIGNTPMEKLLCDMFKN
MPTP inh – blocks calcium-induced mitochondrial swelling; isolated mouse mitochondria, Ca2+ swelling absorbance, 30 min; inhibition, % at 10 µM; 360,000 tested, 1.4% active; AID 602449;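 active = inhibition of 50% or more, scaled per plate between neutral and stimulator controls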;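 also: 0% = DMSO wells given calcium and 100% = 1 mM EGTA wells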
NR2E3 ag-2 – NR2E3 (human) agonism; Q9Y5X4; GST-NR2E3/biotin-RetCOR TR-FRET, 1536-well; inhibition of corepressor binding, % at 4.78 µM; 320,000 tested, 0.12% active;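 active = percent inhibition above the cutoff of mean plus 3 SD of all tested compounds, set per screening campaign, cut at about 20% in these data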;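 also: 0% = DMSO wells and 100% = biotin wells as full block of FRET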
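system = GST-tagged NR2E3 plus biotinylated RetCOR corepressor | input = 1.35 nM GST-NR2E3 | also added = 7 nM biotin-RetCOR | schedule = 5 h incubation at 4 °C | measured by = TR-FRET with europium anti-GST and streptavidin-D2, 340 nm excitation | read-out = percent loss of FRET ratio relative to control wells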
697 NFkB inh – lowers PMA/ionomycin-induced NF-kB signal in 697 B cells | 697 B-cell NF-kB luciferase reporter, 16 h | inhibition, % at 4 µM | 330,000 tested, 0.33% active | AID 435022; in the data active = inhibition above about 35%
aDG glyco act – alpha-DG glycosylation activation; Pro5-aDG cells, alpha-DG glycosylation AlphaScreen (IIH6); 0% Pro5, 100% B10-LARGE cell signal; 360,000 tested, 0.22% active; activation, % at 10 µM;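 active = activation of at least 8% versus controls, or a plate z-score of at least 8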;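 also: Pro5 are CHO cells carrying HIG-tagged alpha-DG that lacks glycosylation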
MPTP counter – Rhodamine 123 counter-screen of mitochondrial pore hits. shares compounds with MPTP inh. isolated mitochondria, membrane potential, Rhodamine 123 fluorescence. 5,000 tested, 78% active. inhibition, % at 10 µM; in the data active = inhibition above about 22%;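 also: 0% = DMSO vehicle and 100% = positive control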
MPTP swell DR – dose response confirmation of mitochondrial permeability transition pore inhibitors; 780 tested, 58% active; shares compounds with MPTP inh; IC50, µM; isolated mitochondria swelling, absorbance; in the data active = IC50 below about 20 µM
MPTP cs DR – MPTP inhibitor counter-screen activity, dose response | shares compounds with MPTP inh | isolated mitochondria counterscreen, fluorescence read-out | IC50, µM | 780 tested, 49% active; in the data active = IC50 below about 80 µM
* hit, by the source's call; i = inactive; nt = not tested or not shown.

SMILES	Jurkat NFkB inh	NR2E3 ag-1	MPTP inh	NR2E3 ag-2	697 NFkB inh	aDG glyco act	MPTP counter	others
O=C(Cc1ccc(S(=O)(=O)N2CCCC2)s1)N1CCN(c2ccccc2)CC1	-0.1	3.4	-1.3	1.8	-0.6	-0.1	nt
CCOC(=O)Cn1c(=N)n(CCOc2ccc3ccccc3c2)c2ccccc21	-1.3	-14.6	90.7*	-0.6	-23.9	0.6	-0.4	MPTP swell DR=4.02*;MPTP cs DR=26.4*
Cc1ccc(-n2cc(CNCCc3ncc(C)[nH]3)c(-c3ccc(F)cc3)n2)cc1	-13.2	0.0	91.4*	-0.5	12.0	11.4*	-15.2	MPTP swell DR=4.2*;MPTP cs DR=56.8*
c1ccc(Sc2cccc3ccccc23)c(CNC2=NCCN2)c1	10.8	-18.5	100.6*	0.2	-28.1	-0.2	29.3*
S=C(Nc1ccc(Oc2ccc(NC(=S)NC3CCCCC3)cc2)cc1)NC1CCCCC1	10.8	25.3	70.4*	-0.1	-9.7	1.0	52.0*
Cn1nc(-c2ccc(Cl)cc2)c2cc(C(=O)NCCCN3CCOCC3)sc21	-15.0	-28.2	73.7*	0.7	-11.9	0.5	-11.8
COc1ccccc1C(=O)C1CCCN(C(=O)Nc2ccccc2F)C1 (stereo unspecified)	-26.2	-32.6	-2.2	0.9	-14.0	0.1	nt
COc1ccc(CNC(=S)Nc2ccc(Br)cc2)cc1	-7.8	-42.7	87.8*	-1.9	14.8	-0.1	91.8*
CCOC(=O)CCCCCC(=O)Nc1ccc2c(c1)C(=O)N([C@@H](C)CO)C[C@H](C)[C@H](CN(C)C(=O)c1ccccc1)OCCCC[C@H](C)O2	nt	-13.3	-0.6	nt	nt	0.1	nt
COc1ccc(NC(=O)CSc2ccccn2)cc1OC	5.6	-0.3	25.3	1.6	13.2	0.1	nt
Cc1ccc(C(=O)N/N=C\c2ccc([N+](=O)[O-])s2)cn1	17.2	-10.2	0.2	-7.8	14.5	6.3	nt
CCOC(=O)C1(CCOc2ccccc2)CCN(Cc2cccc(OC)c2)CC1	nt	0.7	41.4	1.1	nt	0.2	nt
c1ccc(CN2CCC(Nc3nc(-c4ccccc4)nc4ccccc34)CC2)cc1	-1.1	-3.2	105.5*	3.5	2.2	-0.9	-5.0
Cc1ccc2[nH]c(C(=O)N/N=C/c3ccc([N+](=O)[O-])cc3)c(C)c2c1	34.1	-2.9	50.7*	nt	-11.8	0.0	73.5*
CC(Cc1cccs1)NC(=O)Nc1ccc([N+](=O)[O-])cc1 (stereo unspecified)	-19.2	-70.8	86.2*	2.4	-35.8	-0.1	91.5*
O=C(NC1CCC(O)CC1)c1cc(Cl)c2c(c1)OCCO2 (stereo unspecified)	-5.6	-10.8	-1.9	nt	-6.7	0.1	nt
CC(=O)c1cccc(NC(=O)c2cnn3ccccc23)c1	-84.2	-56.5	-1.6	-1.9	-59.2	-0.1	nt
O=C1NC(=Nc2ccc(O)cc2)S/C1=C/c1ccco1	11.7	-62.2	-0.9	-2.9	-14.2	-0.5	nt
COc1ccc(C(=O)CSc2nc3ccc([N+](=O)[O-])cc3[nH]2)cc1	-22.8	-27.1	99.3*	-1.0	-19.1	0.3	85.6*
O=C1CN(C(=O)COc2cccc(F)c2)c2ccccc2N1	2.4	nt	nt	-0.4	21.7	nt	nt
CC(Cc1cccs1)NC(=S)Nc1ccc(F)cc1 (stereo unspecified)	6.9	-8.5	50.4*	0.5	-18.8	0.3	73.4*
CN(C)Cc1ccccc1Sc1cccc2ccccc12	nt	-53.3	66.5*	3.5	nt	-0.3	5.8	MPTP swell DR=11.2*;MPTP cs DR=60.9*
O=C(NCc1csc(-c2cccs2)n1)Nc1ccc(C(F)(F)F)cc1	8.7	-6.5	66.1*	1.9	11.0	-0.2	76.6*
Cn1nc(C(=O)OCC(=O)Nc2ccc(Cl)cc2Cl)c2ccccc2c1=O	-0.8	11.3	0.0	-3.5	11.3	-0.3	nt
O=C(O)CCCN1C(=O)C2C3CCC(C3)C2C1=O (stereo unspecified)	nt	1.0	-2.2	nt	nt	-0.3	nt
